How the values were obtained:
Brain [1] = assay: Drug uptake in CD-1 mouse other brain region at 70 uCi, iv administered 10 mins post naltrindole challenge measured after 90 mins; assay type: ADME, organism-based; details: in vivo, 1.5 h
Procedure, shortened: (§1)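 Male CD-1 mice (25–30 g). […] Brains removed 90 min later and dissected on ice. Regions weighed and gamma-counted against injectate standards. Result as %ID/g, mean ± SD, n=3; ANOVA versus controls.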

Hippocampus [2] = assay: Drug uptake in CD-1 mouse hippocampus at 70 uCi, iv administered 10 mins post naltrindole challenge measured after 90 mins; assay type: ADME, organism-based; details: in vivo, 1.5 h
Procedure, shortened: (§2)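 Male CD-1 mice, n=3. Drug at 2 mg/kg s.c. in saline:DMSO 5:1, with vehicle controls. [18F] radiotracer (70 µCi, SA ~14000 mCi/µmol) given i.v. 10 min later. Regions harvested 90 min after tracer, gamma counted, expressed as %ID/g. Compared by single-factor ANOVA.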

[3] = Drug uptake in CD-1 mouse superior and inferior colliculus at 70 uCi, iv administered 10 mins post naltrindole challenge measured after 90 mins; assay type: ADME, organism-based; details: in vivo, 1.5 h; procedure, shortened: as §1
Cerebellum [4] = assay: Drug uptake in CD-1 mouse cerebellum at 70 uCi, iv administered 10 mins post ketanserin challenge measured after 90 mins; assay type: ADME, organism-based; details: in vivo, 1.5 h; procedure, shortened: as §2
[5] = Drug uptake in CD-1 mouse superior and inferior colliculus at 70 uCi, iv administered 10 mins post ketanserin challenge measured after 90 mins; assay type: ADME, organism-based; details: in vivo, 1.5 h; procedure, shortened: as §1
Cerebellum [6] = assay: Drug uptake in CD-1 mouse cerebellum at 70 uCi, iv administered 10 mins post spiperone challenge measured after 90 mins; assay type: ADME, organism-based; details: in vivo, 1.5 h; procedure, shortened: as §2
Brain [7] = assay: Drug uptake in CD-1 mouse other brain region at 70 uCi, iv administered 10 mins post spiperone challenge measured after 90 mins; assay type: ADME, organism-based; details: in vivo, 1.5 h; procedure, shortened: as §1
Cortex [8] = assay: Drug uptake in CD-1 mouse cortex at 70 uCi, iv administered 10 mins post spiperone challenge measured after 90 mins; assay type: ADME, organism-based; details: in vivo, 1.5 h; procedure, shortened: as §2
Hippocampus [9] = assay: Drug uptake in CD-1 mouse hippocampus at 70 uCi, iv administered 10 mins post spiperone challenge measured after 90 mins; assay type: ADME, organism-based; details: in vivo, 1.5 h; procedure, shortened: as §2
Brain [10] = assay: Drug uptake in CD-1 mouse other brain region at 70 uCi, iv administered 10 mins post SCH23390 challenge measured after 90 mins; assay type: ADME, organism-based; details: in vivo, 1.5 h; procedure, shortened: as §2
Cortex [11] = assay: Drug uptake in CD-1 mouse cortex at 70 uCi, iv administered 10 mins post SCH23390 challenge measured after 90 mins; assay type: ADME, organism-based; details: in vivo, 1.5 h; procedure, shortened: as §2
Cortex [12] = assay: Drug uptake in CD-1 mouse cortex at 70 uCi, iv administered 10 mins post ondansetron challenge measured after 90 mins; assay type: ADME, organism-based; details: in vivo, 1.5 h; procedure, shortened: as §2
[13] = Drug uptake in CD-1 mouse superior and inferior colliculus at 70 uCi, iv followed by compound washout by gamma-counting analysis; assay type: ADME, organism-based; details: in vivo
Procedure, shortened: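 Male CD-1 mice (25–30 g) given [18F]radioligand i.v. into a lateral tail vein (70 µCi, 8000–12000 mCi/µmol, in 0.2 mL saline). Killed by cervical dislocation at various times, three per time point. Brains dissected on ice; regions weighed and gamma-counted with injectate standards. Result as %ID/g.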

[14] = Drug uptake in CD-1 mouse superior and inferior colliculus at 70 uCi, iv administered 10 mins post ondansetron challenge measured after 90 mins; assay type: ADME, organism-based; details: in vivo, 1.5 h; procedure, shortened: as §1
[15] = Drug uptake in CD-1 mouse superior and inferior colliculus at 70 uCi, iv administered 10 mins post SSR180711 challenge measured after 90 mins; assay type: ADME, organism-based; details: in vivo, 1.5 h
Procedure, shortened: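 Male CD-1 mice given the selective α7 partial agonist as positive control, 2 mg/kg s.c. in saline:DMSO 5:1 (0.1 mL), 10 min before i.v. [18F]tracer (70 µCi, ~14000 mCi/µmol, 0.2 mL). Controls received vehicle. Brain regions dissected at 90 min and gamma-counted. %ID/g, mean ± SD, n=3; ANOVA.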

Cerebellum [16] = assay: Drug uptake in CD-1 mouse cerebellum at 70 uCi, iv after 90 mins in presence of nicotine; assay type: ADME, organism-based; details: in vivo, 1.5 h
Procedure, shortened: (§3)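 Male CD-1 mice, n=3. […] [18F] radiotracer (70 µCi, SA ~14000 mCi/µmol) given i.v. 5 min later. Regions harvested at 90 min, gamma counted, expressed as %ID/g.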

Hippocampus [17] = assay: Drug uptake in CD-1 mouse hippocampus at 70 uCi, iv after 90 mins in presence of nicotine; assay type: ADME, organism-based; details: in vivo, 1.5 h; procedure, shortened: as §3
[18] = Drug uptake in CD-1 mouse superior and inferior colliculus at 70 uCi, iv after 90 mins in presence of nicotine; assay type: ADME, organism-based; details: in vivo, 1.5 h
[19] = Drug uptake in CD-1 mouse superior and inferior colliculus at 70 uCi, iv after 90 mins in presence of cytisine; assay type: ADME, organism-based; details: in vivo, 1.5 h
Nucleic Acid [20] = assay: Ratio of drug uptake from hippocampus to cerebellum in CD-1 mouse after 90 mins; assay type: ADME, nucleic-acid assay; details: 1.5 h
Nucleic Acid [21] = assay: Ratio of drug uptake from superior and inferior colliculus to cerebellum in CD-1 mouse after 90 mins; assay type: ADME, nucleic-acid assay; details: 1.5 h
Procedure, shortened: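 CD-1 mouse baseline biodistribution after i.v. [18F]radioligand (70 µCi, 8000–12000 mCi/µmol, in 0.2 mL saline), three mice per time point to 90 min. Regional gamma-counting gave %ID/g, and each region was expressed as a ratio to cerebellum.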

Thalamus = assay: Drug uptake in CD-1 mouse thalamus at 0.07 mCi, iv after 90 mins co-administered with SSR180711; assay type: ADME, organism-based; details: in vivo, 1.5 h
Procedure, shortened: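 Male CD-1 mice. [18F]tracer (0.07 mCi, SA 7900 mCi/µmol, 0.2 mL) co-injected i.v. with blocker at 0 (vehicle), 0.02, 0.2, 1 or 3 mg/kg. Blocker dissolved in saline:alcohol 9:1, pH 5.5. Brain regions harvested at 90 min and gamma-counted. %ID/g, mean ± SD, n=3 per dose; ANOVA versus controls.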

Cortex [22] = assay: Drug uptake in CD-1 mouse cortex at 0.07 mCi, iv after 90 mins co-administered with SSR180711; assay type: ADME, organism-based; details: in vivo, 1.5 h
Procedure, shortened: (§4)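 Male CD-1 mice (25–30 g), three per dose. Blocker in saline:ethanol 9:1 pH 5.5, given i.v. with [18F] radiotracer (70 µCi, SA 7900 mCi/µmol). Blocker doses 0, 0.02, 0.2, 1 and 3 mg/kg. Regions dissected 90 min later and gamma counted. Expressed as %ID/g, mean ± SD.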

Hippocampus [23] = assay: Drug uptake in CD-1 mouse hippocampus at 0.07 mCi, iv after 90 mins co-administered with SSR180711; assay type: ADME, organism-based; details: in vivo, 1.5 h; procedure, shortened: as §4
Mus musculus [24] = assay: Toxicity in CD-1 mouse assessed as change in locomotor activity at 0.07 mCi, iv after 90 mins in presence of 3-(1,4-Diazabicyclo[3.2.2]nonan-4-yl)-6-fluorodibenzo[b,d]thiophene 5,5-Dioxide; assay type: organism-based; details: in vivo, 1.5 h
Procedure, shortened: (§5)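 CD-1 mice observed for behavioral and locomotor changes during self-blockade studies. [18F]tracer (0.07 mCi, i.v.) was co-injected with the non-radioactive ligand at 0.3 or 0.2 mg/kg i.v., dissolved in saline at pH 5.5. Brains were harvested at 90 min.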

Mus musculus [25] = assay: Toxicity in CD-1 mouse assessed as change in behavioral activity at 0.07 mCi, iv after 90 mins in presence of 3-(1,4-Diazabicyclo[3.2.2]nonan-4-yl)-6-fluorodibenzo[b,d]thiophene 5,5-Dioxide; assay type: organism-based; details: in vivo, 1.5 h; procedure, shortened: as §5
Cerebellum [26] = assay: Drug uptake in CD-1 mouse cerebellum at 0.07 mCi, iv after 90 mins in presence of 3-(1,4-Diazabicyclo[3.2.2]nonan-4-yl)-6-fluorodibenzo[b,d]thiophene 5,5-Dioxide; assay type: ADME, organism-based; details: in vivo, 1.5 h
Procedure, shortened: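 Male CD-1 mice, n=3. [18F] radiotracer (70 µCi, 0.2 mL) given i.v. together with unlabeled blocker in saline pH 5.5. Brain regions dissected at 90 min, gamma counted, expressed as %ID/g.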

In the case of `O=S1(=O)c2cc(N3CCN4CCC3CC4)ccc2-c2cccc([18F])c21`, the Drug uptake (Brain [1]) is reported as “Active”, the Drug uptake (Hippocampus [2]) is reported as “Active” and the Drug uptake [3] is reported as “Active”. The Drug uptake (Cerebellum [4]) was “Active”, the Drug uptake [5] was “Active” and the Drug uptake (Cerebellum [6]) was “Active”. For the same compound, the Drug uptake (Brain [7]) was “Active”, the Drug uptake (Cortex [8]) was “Active” and the Drug uptake (Hippocampus [9]) was “Active”. The Drug uptake (Brain [10]) was “Active”, the Drug uptake (Cortex [11]) was “Active” and the Drug uptake (Cortex [12]) was “Active”. The Drug uptake [13] was “Active”, the Drug uptake [14] was “Active” and the Drug uptake [15] was “Not Active”. For the same compound, the Drug uptake (Cerebellum [16]) was “Active”, the Drug uptake (Hippocampus [17]) was “Not Active” and the Drug uptake [18] was “Not Active”. The Drug uptake [19] was “Not Active”, the Ratio (Nucleic Acid [20]) was 5.5 and the Ratio (Nucleic Acid [21]) was 8. The Drug uptake (Thalamus) was “Not Active”, the Drug uptake (Cortex [22]) was “Not Active” and the Drug uptake (Hippocampus [23]) was “Not Active”. For the same compound, the Activity (Mus musculus [24]) was “Non-toxic”, the Activity (Mus musculus [25]) was “Non-toxic” and the Drug uptake (Cerebellum [26]) was “Active”.
